From ChEMBL document CHEMBL1909611, “Identification and SAR of selective inducible nitric oxide synthase (iNOS) dimerization inhibitors” (Bioorg Med Chem Lett, 2011)

Columns and labels:
Assay type in all cases: cell-based
[1] = target: T1, Nitric oxide synthase 1 (Homo sapiens, UniProt P29475); test: Inhibition of human nNOS expressed in HEK293 cells assessed as inhibition ionomycin-induced nitric oxide production incubated for 24 hrs measured after 18 hrs of ionomycin challenge by 2,3-diaminonaphthalene assay
T1 sequence (P29475 whole entry): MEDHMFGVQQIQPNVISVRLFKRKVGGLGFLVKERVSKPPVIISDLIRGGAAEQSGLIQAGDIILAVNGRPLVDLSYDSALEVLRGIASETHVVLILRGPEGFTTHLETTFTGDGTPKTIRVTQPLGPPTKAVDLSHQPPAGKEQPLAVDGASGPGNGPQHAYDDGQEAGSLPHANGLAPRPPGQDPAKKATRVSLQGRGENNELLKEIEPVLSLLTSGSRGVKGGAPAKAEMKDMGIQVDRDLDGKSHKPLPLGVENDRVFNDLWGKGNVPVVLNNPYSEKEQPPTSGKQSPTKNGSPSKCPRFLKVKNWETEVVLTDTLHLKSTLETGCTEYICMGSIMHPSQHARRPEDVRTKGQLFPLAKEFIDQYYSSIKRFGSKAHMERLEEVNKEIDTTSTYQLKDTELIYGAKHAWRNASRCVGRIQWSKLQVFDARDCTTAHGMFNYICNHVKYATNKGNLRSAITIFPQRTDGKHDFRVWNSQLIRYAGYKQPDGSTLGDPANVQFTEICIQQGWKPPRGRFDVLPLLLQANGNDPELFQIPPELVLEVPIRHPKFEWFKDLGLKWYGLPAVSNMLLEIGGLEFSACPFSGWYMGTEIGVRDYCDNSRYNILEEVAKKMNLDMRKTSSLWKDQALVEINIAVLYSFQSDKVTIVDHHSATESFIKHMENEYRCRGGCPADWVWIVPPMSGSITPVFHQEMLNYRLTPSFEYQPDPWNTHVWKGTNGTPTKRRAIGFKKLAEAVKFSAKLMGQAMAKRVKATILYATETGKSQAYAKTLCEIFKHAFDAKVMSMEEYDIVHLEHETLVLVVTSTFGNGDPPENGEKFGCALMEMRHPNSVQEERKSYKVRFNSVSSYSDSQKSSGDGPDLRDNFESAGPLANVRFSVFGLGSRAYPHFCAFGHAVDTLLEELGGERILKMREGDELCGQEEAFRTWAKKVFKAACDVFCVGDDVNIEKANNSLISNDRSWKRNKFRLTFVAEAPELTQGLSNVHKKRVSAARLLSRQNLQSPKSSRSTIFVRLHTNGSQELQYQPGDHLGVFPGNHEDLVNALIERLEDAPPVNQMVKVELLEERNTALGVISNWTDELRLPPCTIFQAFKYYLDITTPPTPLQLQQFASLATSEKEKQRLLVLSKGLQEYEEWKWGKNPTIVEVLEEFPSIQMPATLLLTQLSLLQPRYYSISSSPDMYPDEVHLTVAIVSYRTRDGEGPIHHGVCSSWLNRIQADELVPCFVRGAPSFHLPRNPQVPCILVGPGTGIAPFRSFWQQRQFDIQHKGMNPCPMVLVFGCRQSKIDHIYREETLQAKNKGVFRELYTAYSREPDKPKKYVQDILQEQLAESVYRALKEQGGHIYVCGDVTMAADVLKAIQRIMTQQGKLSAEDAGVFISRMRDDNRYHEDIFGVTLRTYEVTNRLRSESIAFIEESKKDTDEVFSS
Outline: (§1)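 Transiently transfected cells plated at 5e5 cells/ml; compounds added immediately by pin transfer. Incubated 24 h with compound, then activated by ionophore (0.8 µM final). Fluorescence (ex 360/em 425 nm) read after raising pH with NaOH (0.12 N final). Values are mean of three experiments with SD. At 100 µM, <50% inhibition is reported as >100.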

[2] = target: T2, Nitric oxide synthase 3 (Homo sapiens) (UniProt P29474); test: Inhibition of human eNOS expressed in HEK293 cells assessed as inhibition A23187-induced nitric oxide production at 100 uM incubated for 24 hrs measured after 18 hrs of A23187 challenge by 2,3-diaminonaphthalene assay; outline: as §1
T2 sequence (whole entry): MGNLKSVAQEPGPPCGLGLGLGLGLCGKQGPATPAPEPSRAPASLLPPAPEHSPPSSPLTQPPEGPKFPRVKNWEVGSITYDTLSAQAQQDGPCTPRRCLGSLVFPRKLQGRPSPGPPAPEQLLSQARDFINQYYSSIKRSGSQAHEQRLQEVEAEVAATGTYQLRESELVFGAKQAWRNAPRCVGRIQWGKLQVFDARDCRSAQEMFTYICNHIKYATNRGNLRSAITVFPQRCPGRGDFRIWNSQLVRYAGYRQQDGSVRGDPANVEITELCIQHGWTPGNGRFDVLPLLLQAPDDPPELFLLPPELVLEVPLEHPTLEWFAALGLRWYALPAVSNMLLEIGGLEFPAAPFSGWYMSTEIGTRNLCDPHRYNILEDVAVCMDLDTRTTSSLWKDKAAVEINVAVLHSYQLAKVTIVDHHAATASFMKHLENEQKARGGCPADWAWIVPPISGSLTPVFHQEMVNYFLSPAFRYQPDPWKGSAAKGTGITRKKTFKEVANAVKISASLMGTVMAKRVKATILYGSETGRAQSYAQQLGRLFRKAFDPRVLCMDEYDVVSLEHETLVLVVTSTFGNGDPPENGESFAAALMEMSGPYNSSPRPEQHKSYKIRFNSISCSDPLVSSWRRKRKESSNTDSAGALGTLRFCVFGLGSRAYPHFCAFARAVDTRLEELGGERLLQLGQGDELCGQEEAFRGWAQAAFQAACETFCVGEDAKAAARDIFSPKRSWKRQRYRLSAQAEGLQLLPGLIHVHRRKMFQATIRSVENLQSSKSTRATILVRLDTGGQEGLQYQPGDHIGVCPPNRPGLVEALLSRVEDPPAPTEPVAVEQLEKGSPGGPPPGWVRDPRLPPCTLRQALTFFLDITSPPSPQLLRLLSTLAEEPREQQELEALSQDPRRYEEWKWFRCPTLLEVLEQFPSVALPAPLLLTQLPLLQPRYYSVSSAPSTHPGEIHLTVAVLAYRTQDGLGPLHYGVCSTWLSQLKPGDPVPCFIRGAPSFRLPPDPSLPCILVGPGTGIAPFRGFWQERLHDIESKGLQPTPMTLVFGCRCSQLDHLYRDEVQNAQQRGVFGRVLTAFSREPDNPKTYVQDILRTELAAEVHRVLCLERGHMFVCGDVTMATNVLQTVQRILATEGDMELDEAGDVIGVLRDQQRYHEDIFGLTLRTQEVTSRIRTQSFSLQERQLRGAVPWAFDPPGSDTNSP

[3] = target: T3, Nitric oxide synthase 3 (Homo sapiens, UniProt P29474); test: Inhibition of human eNOS expressed in HEK293 cells assessed as inhibition A23187-induced nitric oxide production incubated for 24 hrs measured after 18 hrs of A23187 challenge by 2,3-diaminonaphthalene assay; outline: as §1
T3 sequence (P29474 whole entry): T2 sequence (whole entry)

[4] = target: Nitric oxide synthase, inducible (Homo sapiens, UniProt P35228); test: Inhibition of human iNOS expressed in human HEK293 cells assessed as nitrite accumulation after 18 hrs by 2,3-diaminonapthalene assay
Sequence of Nitric oxide synthase, inducible (P35228 whole entry): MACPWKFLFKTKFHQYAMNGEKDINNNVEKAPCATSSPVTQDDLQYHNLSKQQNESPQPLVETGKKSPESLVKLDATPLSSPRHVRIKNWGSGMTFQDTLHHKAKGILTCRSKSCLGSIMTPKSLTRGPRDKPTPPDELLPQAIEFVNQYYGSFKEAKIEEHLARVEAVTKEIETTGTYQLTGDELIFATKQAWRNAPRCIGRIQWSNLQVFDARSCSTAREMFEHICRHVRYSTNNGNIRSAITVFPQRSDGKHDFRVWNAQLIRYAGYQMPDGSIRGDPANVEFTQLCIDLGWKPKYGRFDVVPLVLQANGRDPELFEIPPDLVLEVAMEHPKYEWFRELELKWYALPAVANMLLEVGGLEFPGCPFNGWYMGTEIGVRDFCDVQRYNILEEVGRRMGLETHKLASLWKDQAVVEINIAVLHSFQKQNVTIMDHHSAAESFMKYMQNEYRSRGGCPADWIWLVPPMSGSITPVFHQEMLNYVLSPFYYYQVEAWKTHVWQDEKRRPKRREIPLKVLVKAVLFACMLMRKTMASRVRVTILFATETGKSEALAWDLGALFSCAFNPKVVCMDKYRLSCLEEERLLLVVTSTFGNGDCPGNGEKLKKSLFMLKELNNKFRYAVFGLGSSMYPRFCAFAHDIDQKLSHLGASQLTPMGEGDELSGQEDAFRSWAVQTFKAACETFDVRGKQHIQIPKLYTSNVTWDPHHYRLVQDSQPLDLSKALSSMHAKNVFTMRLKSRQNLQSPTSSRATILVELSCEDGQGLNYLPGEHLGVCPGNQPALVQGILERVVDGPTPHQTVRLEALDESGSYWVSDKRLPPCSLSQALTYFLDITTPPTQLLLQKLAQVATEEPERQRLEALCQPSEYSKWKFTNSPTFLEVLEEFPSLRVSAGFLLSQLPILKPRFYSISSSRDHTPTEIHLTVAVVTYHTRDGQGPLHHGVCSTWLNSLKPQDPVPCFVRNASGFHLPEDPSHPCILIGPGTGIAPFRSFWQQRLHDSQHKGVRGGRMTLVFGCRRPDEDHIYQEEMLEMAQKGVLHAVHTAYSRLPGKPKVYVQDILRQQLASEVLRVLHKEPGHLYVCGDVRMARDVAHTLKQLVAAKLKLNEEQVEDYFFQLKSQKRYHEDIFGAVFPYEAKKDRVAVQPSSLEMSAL
Outline: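 Transiently transfected cells plated at 5e5 cells/ml; compounds added immediately by pin transfer. Incubated 18 h for nitrite accumulation. Fluorescence (ex 360/em 425 nm) read after raising pH with NaOH (0.12 N final). Values are mean of three experiments with SD. At 100 µM, <50% inhibition is reported as >100.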

[5] = target: T1, Nitric oxide synthase 1; test: Inhibition of human nNOS expressed in HEK293 cells assessed as inhibition ionomycin-induced nitric oxide production at 100 uM incubated for 24 hrs measured after 18 hrs of ionomycin challenge by 2,3-diaminonaphthalene assay; outline: as §1

Row | Compound | EC50 [1] | inhibition [2] | EC50 [3] | EC50 [4] | inhibition [5]
1 | c1csc(CN(CCCNCc2ccc3c(c2)OCO3)c2nc(-n3ccnc3)ns2)c1 | 0.69 µM | < 50% | > 100 µM | 0.009 µM | 
2 | CCCN(CCCNCc1ccc2c(c1)OCO2)c1nc(-n2ccnc2)ns1 | 2.3 µM | < 50% | > 100 µM | 0.009 µM | 
3 | c1cn(-c2nsc(N(CCCNCc3ccc4c(c3)OCO4)Cc3ccc4occc4c3)n2)cn1 | 7.9 µM | < 50% | > 100 µM | 0.09 µM | 
4 | NC(=O)CN(CCCNCc1ccc2c(c1)OCO2)c1nc(-n2ccnc2)ns1 | 11 µM | < 50% | > 100 µM | 0.081 µM | 
5 | Cc1cc(C(C)NCCOCc2ccc3c(c2)OCO3)nc(-n2ccnc2)n1 (centres undefined) | > 100 µM | < 50% | > 100 µM | 0.29 µM | < 50%
6 | c1cncc(CN(CCCNCc2ccc3c(c2)OCO3)c2nc(-n3ccnc3)ns2)c1 | 0.48 µM | < 50% | > 100 µM | 0.005 µM | 
7 | Cc1cc(C(C)NCCN(C)Cc2ccc3c(c2)OCO3)nc(-n2ccnc2)n1 (centres undefined) | 6 µM | < 50% | > 100 µM | 0.029 µM | 
8 | COc1ccc(CNCCCN(C)c2nc(-n3ccnc3)ns2)cc1 | > 100 µM | < 50% | > 100 µM | 0.36 µM | < 50%
9 | CCOC(=O)CN(CCCNCc1ccc2c(c1)OCO2)c1nc(-n2ccnc2)ns1 | 7.6 µM | < 50% | > 100 µM | 0.034 µM | 
10 | CN(C)C(=O)CN(CCCNCc1ccc2c(c1)OCO2)c1nc(-n2ccnc2)ns1 | > 100 µM | < 50% | > 100 µM | 0.08 µM | < 50%
11 | Cc1cc(CCCCNCc2ccc3c(c2)OCO3)nc(-n2ccnc2)n1 | > 100 µM | < 50% | > 100 µM | 0.02 µM | < 50%
12 | Cc1cc(C2CCCN2CCN(C)Cc2ccc3c(c2)OCO3)nc(-n2ccnc2)n1 (centres undefined) | 3.9 µM | < 50% | > 100 µM | 0.004 µM | 
13 | COc1ccc(CNCCCN(C)c2nc(-n3ccnc3)ns2)cc1OC | > 100 µM | < 50% | > 100 µM | 0.76 µM | < 50%
14 | Cc1cc(C2CCCN2C(=O)NCCc2ccc3c(c2)OCO3)nc(-n2ccnc2)n1 (centres undefined) | 2.7 µM | < 50% | > 100 µM | 0.009 µM | 
15 | CN(C)c1ccc(CN(CCCNCc2ccc3c(c2)OCO3)c2nc(-n3ccnc3)ns2)cc1 | 6.8 µM | < 50% | > 100 µM | 0.163 µM | 
16 | Cc1cc(C2CCCN2C(=O)CNCc2ccc3c(c2)OCO3)nc(-n2ccnc2)n1 (centres undefined) | 6.6 µM | < 50% | > 100 µM | 0.03 µM | 
17 | Cc1cc(C2CCCN2CC(=O)NCc2ccc3c(c2)OCO3)nc(-n2ccnc2)n1 (centres undefined) | 9.5 µM | < 50% | > 100 µM | 0.036 µM | 
18 | CN(CCCNCc1ccc2c(c1)OCCO2)c1nc(-n2ccnc2)ns1 | 24 µM | < 50% | > 100 µM | 0.048 µM | 
19 | c1cn(-c2nsc(N(CCCNCc3ccc4c(c3)OCO4)Cc3nccs3)n2)cn1 | 0.31 µM | < 50% | > 100 µM | 0.006 µM | 
20 | Oc1ccc(CN(CCCNCc2ccc3c(c2)OCO3)c2nc(-n3ccnc3)ns2)cc1 | 11 µM | < 50% | > 100 µM | 0.042 µM | 
21 | Cc1cc(CNC(=O)NCCc2ccc3c(c2)OCO3)nc(-n2ccnc2)n1 | > 100 µM | < 50% | > 100 µM | 0.014 µM | < 50%
22 | CN(CCCNC(=O)c1ccc2c(c1)OCO2)c1nc(-n2ccnc2)ns1 | > 100 µM | < 50% | > 100 µM | 6.3 µM | < 50%
23 | c1cn(-c2nsc(N(CCCNCc3ccc4c(c3)OCO4)C3CC3)n2)cn1 | 36 µM | < 50% | > 100 µM | 0.056 µM | 
24 | CN(CCCNCCc1ccc2c(c1)OCO2)c1nc(-n2ccnc2)ns1 | 47 µM | < 50% | > 100 µM | 0.23 µM | 
25 | c1coc(CN(CCCNCc2ccc3c(c2)OCO3)c2nc(-n3ccnc3)ns2)c1 | 2.1 µM | < 50% | > 100 µM | 0.014 µM | 
26 | Cc1cc(CNC(=O)CNCc2ccc3c(c2)OCO3)nc(-n2ccnc2)n1 | > 100 µM | < 50% | > 100 µM | 0.293 µM | < 50%
27 | N#CCN(CCCNCc1ccc2c(c1)OCO2)c1nc(-n2ccnc2)ns1 | 7.2 µM | < 50% | > 100 µM | 0.012 µM | 
28 | Cc1cc(-c2cccn2CCN(C)Cc2ccc3c(c2)OCO3)nc(-n2ccnc2)n1 | > 100 µM | < 50% | > 100 µM | 1.8 µM | < 50%
29 | Cn1cnc(CN(CCCNCc2ccc3c(c2)OCO3)c2nc(-n3ccnc3)ns2)c1 | 18 µM | < 50% | > 100 µM | 0.071 µM | 
30 | CNC(=O)CN(CCCNCc1ccc2c(c1)OCO2)c1nc(-n2ccnc2)ns1 | 7.2 µM | < 50% | > 100 µM | 0.059 µM | 
